The species entered for data set [1] is Homo sapiens. Nature of the data set: Selectivity ratio of Ki for PDE6 (unknown origin) to Ki for PDE5 (unknown origin).
Data set [2] has as its target T1, cGMP-specific 3',5'-cyclic phosphodiesterase (Homo sapiens, UniProt O76074). Nature of the data set: Inhibition of PDE5 (unknown origin).
Data set [3] is filed under the species Homo sapiens. Description: Selectivity ratio of IC50 for PDE6 (unknown origin) to IC50 for PDE5 (unknown origin).
Data set [4] deals with cGMP-inhibited 3',5'-cyclic phosphodiesterase 3B (Homo sapiens, UniProt Q13370). Description: Inhibition of recombinant human N-terminal GST-tagged PDE3B (592 to end residues) expressed in baculovirus infected sf9 cells using FAM-cyclic-3',5-AMP as substrate after 1 hr by fluorescence polarization assay. The method in brief: (§1)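 Fluorescence polarization assay run at 25 °C for 60 min in 40 mM MOPS pH 7.5, 0.5 mM EDTA, 15 mM MgCl2, 0.15 mg/mL BSA, 1 mM DTT, 0.05% ProClin 200. Contained 15 ng/mL PDE isoform and 100 nM FAM-cGMP or FAM-cAMP according to isoform, with 1% DMSO final. Binding agent added for 1 h at 25 °C; read at […] nm. IC50 from normalized nonlinear dose-response fit.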
Sequence of cGMP-inhibited 3',5'-cyclic phosphodiesterase 3B (Q13370 whole entry, canonical isoform): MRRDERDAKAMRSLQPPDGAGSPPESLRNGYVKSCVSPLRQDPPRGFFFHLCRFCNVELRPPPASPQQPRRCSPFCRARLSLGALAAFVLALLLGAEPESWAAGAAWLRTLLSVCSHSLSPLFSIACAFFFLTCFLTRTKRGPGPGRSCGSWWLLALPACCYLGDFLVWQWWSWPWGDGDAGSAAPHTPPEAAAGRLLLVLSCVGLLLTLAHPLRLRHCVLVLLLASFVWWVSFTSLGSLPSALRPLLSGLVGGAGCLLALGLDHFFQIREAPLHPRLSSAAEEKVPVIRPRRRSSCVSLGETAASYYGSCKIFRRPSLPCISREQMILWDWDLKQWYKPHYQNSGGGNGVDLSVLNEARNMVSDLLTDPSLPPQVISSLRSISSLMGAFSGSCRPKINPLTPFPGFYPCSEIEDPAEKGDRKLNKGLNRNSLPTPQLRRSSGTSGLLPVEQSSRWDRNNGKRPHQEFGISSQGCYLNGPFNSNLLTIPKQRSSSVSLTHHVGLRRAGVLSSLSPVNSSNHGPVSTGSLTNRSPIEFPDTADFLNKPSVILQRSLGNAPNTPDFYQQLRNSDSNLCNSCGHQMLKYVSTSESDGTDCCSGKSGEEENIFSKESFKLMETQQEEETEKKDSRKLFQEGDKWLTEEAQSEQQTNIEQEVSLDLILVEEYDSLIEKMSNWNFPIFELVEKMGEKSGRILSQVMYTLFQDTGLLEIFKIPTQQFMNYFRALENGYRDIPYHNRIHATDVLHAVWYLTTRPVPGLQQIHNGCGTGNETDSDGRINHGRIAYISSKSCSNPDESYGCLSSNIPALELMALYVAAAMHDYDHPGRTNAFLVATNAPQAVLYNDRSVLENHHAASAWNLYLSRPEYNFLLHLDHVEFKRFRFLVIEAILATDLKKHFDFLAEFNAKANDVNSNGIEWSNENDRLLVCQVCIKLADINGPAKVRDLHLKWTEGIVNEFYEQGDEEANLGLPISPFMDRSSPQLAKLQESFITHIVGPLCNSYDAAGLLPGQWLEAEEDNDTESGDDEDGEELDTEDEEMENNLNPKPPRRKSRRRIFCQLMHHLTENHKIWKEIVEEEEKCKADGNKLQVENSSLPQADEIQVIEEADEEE
(Polarisation of emitted light reports the rotation of a fluorescent probe.)

Data set [5] addresses T1, cGMP-specific 3',5'-cyclic phosphodiesterase. Description: Inhibition of full length recombinant human N-terminal GST-tagged PDE5A1 expressed in baculovirus infected sf9 cells using FAM-cyclic-3',5-GMP as substrate after 1 hr by fluorescence polarization assay.
Data set [6] is filed under the species Homo sapiens. Nature of the data set: Selectivity index, ratio of IC50 for inhibition of recombinant human N-terminal GST-tagged PDE10A1 (2 to 789 residues) expressed in baculovirus infected sf9 cells to IC50 for inhibition of full length recombinant human N-terminal GST-tagged PDE5A1 expressed in baculovirus infected sf9 cells.
Data set [7] concerns the target cGMP-dependent 3',5'-cyclic phosphodiesterase (Homo sapiens, UniProt O00408). Description: Inhibition of recombinant human N-terminal FLAG-tagged PDE2A (2 to 941 residues) expressed in baculovirus infected sf9 cells using FAM-cyclic-3',5-AMP as substrate after 1 hr by fluorescence polarization assay. The gist of the method: as §1
The nature of data set [8]: Stability of the compound in PDE5 enzyme assay condition at 100 uM by HPLC analysis. The data set is classed as ADME.
The species named for data set [9] is Homo sapiens. Description: Selectivity index, ratio of IC50 for inhibition of full length recombinant human N-terminal GST-tagged PDE8A1 expressed in baculovirus infected sf9 cells to IC50 for inhibition of full length recombinant human N-terminal GST-tagged PDE5A1 expressed in baculovirus infected sf9 cells.
Data set [10] concerns the target High affinity 3',5'-cyclic-AMP phosphodiesterase 7A (Homo sapiens, UniProt Q13946). Nature of the data set: Inhibition of recombinant human N-terminal GST-tagged PDE7A (122 to end residues) expressed in baculovirus infected sf9 cells using FAM-cyclic-3',5-AMP as substrate after 1 hr by fluorescence polarization assay. The gist of the method: as §1
Data set [11] concerns the target High affinity cGMP-specific 3',5'-cyclic phosphodiesterase 9A (Homo sapiens, UniProt O76083). Nature of the data set: Inhibition of full length recombinant human N-terminal GST-tagged PDE9A2 expressed in baculovirus infected sf9 cells using […] as substrate after 1 hr by fluorescence polarization assay. The method in brief: as §1
Data set [12] deals with Dual 3',5'-cyclic-AMP and -GMP phosphodiesterase 11A (Homo sapiens, UniProt Q9HCR9). Nature of the data set: Inhibition of full length recombinant human N-terminal GST-tagged PDE11A4 expressed in baculovirus infected sf9 cells using FAM-cyclic-3',5-AMP as substrate after 1 hr by fluorescence polarization assay.
Sequence of Dual 3',5'-cyclic-AMP and -GMP phosphodiesterase 11A (Q9HCR9 whole entry, the tested form may be a part): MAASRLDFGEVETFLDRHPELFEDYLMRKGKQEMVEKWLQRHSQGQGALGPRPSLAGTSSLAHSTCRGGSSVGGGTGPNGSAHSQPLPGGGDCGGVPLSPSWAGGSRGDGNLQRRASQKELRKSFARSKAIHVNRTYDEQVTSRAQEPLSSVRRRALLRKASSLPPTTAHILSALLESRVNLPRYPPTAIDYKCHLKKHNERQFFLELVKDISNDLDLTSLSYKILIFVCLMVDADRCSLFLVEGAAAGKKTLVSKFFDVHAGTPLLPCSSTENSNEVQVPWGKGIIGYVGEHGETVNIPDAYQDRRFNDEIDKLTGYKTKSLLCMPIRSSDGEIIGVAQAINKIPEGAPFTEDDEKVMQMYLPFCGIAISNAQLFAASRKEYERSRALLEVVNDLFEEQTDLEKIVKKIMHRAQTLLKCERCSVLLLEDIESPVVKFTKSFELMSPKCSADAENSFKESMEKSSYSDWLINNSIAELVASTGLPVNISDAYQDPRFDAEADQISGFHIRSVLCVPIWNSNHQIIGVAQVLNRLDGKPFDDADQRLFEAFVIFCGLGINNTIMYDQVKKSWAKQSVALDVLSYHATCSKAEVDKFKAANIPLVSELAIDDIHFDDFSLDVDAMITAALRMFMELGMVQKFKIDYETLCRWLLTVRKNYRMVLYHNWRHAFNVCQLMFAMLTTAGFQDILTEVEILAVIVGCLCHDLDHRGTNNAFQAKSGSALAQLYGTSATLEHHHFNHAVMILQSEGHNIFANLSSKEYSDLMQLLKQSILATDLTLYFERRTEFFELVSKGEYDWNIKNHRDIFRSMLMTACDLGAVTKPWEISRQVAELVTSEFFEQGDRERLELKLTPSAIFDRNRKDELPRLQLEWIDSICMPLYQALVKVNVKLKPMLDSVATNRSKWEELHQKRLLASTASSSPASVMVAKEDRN
In data set [13] the target is cAMP and cAMP-inhibited cGMP 3',5'-cyclic phosphodiesterase 10A (Homo sapiens, UniProt Q9Y233). Nature of the data set: Inhibition of recombinant human N-terminal GST-tagged PDE10A1 (2 to 789 residues) expressed in baculovirus infected sf9 cells using FAM-cyclic-3',5-AMP as substrate after 1 hr by fluorescence polarization assay. The method in brief:
as §1

For data set [14], the species on record is Homo sapiens. Nature of the data set: Selectivity index, ratio of IC50 for inhibition of recombinant human N-terminal GST-tagged PDE7A (122 to end residues) expressed in baculovirus infected sf9 cells to IC50 for inhibition of full length recombinant human N-terminal GST-tagged PDE5A1 expressed in baculovirus infected sf9 cells.
Data set [15] has as its target Dual specificity calcium/calmodulin-dependent 3',5'-cyclic nucleotide phosphodiesterase 1A (Homo sapiens, UniProt P54750). Nature of the data set: Inhibition of full length recombinant human N-terminal GST-tagged PDE1A expressed in baculovirus infected sf9 cells using FAM-cyclic-3',5-AMP as substrate after 1 hr by fluorescence polarization assay. The method in brief: as §1

Data set [16] addresses cGMP-specific 3',5'-cyclic phosphodiesterase (Rattus norvegicus) (UniProt O54735). Nature of the data set: (§2) Inhibition of PDE5 in Wistar rat mesentric arteries assessed as inhibition of phenylephrine-induced contraction by measuring increase in acetylcholine-induced vasorelaxation by pressure myographic method. The method in brief:
(§3)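 Third-order rat mesenteric arteries (110–150 µm), 3–4 mm unbranched segments, cannulated in PSS (pH 7.4, 95% O2/5% CO2). Equilibrated 35 min while pressure was stepped 10→60 mmHg. Checked with 120 mM KCl and acetylcholine, then constricted with 20 µM phenylephrine (norepinephrine in text) and given compounds cumulatively. Ca²⁺-free PSS set maximal dilation. Outer diameter recorded as % relaxation; EC50 from normalized nonlinear fit.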

The target of data set [17] is cGMP-specific 3',5'-cyclic phosphodiesterase (Rattus norvegicus, UniProt O54735). Described as §2. The gist of the method:
as §3

For data set [18], the species on record is Homo sapiens. Nature of the data set: Selectivity index, ratio of IC50 for inhibition of full length recombinant human N-terminal GST-tagged PDE11A4 expressed in baculovirus infected sf9 cells to IC50 for inhibition of full length recombinant human N-terminal GST-tagged PDE5A1 expressed in baculovirus infected sf9 cells.
The species named for data set [19] is Homo sapiens. Nature of the data set: Selectivity index, ratio of IC50 for inhibition of full length recombinant human N-terminal GST-tagged PDE9A2 expressed in baculovirus infected sf9 cells to IC50 for inhibition of full length recombinant human N-terminal GST-tagged PDE5A1 expressed in baculovirus infected sf9 cells.
For data set [20], the species on record is Homo sapiens. Nature of the data set: Selectivity index, ratio of IC50 for inhibition of full length recombinant human N-terminal GST-tagged PDE6C expressed in baculovirus infected sf9 cells to IC50 for inhibition of full length recombinant human N-terminal GST-tagged PDE5A1 expressed in baculovirus infected sf9 cells.
The target of data set [21] is High affinity cAMP-specific and IBMX-insensitive 3',5'-cyclic phosphodiesterase 8A (Homo sapiens, UniProt O60658). Nature of the data set: Inhibition of full length recombinant human N-terminal GST-tagged PDE8A1 expressed in baculovirus infected sf9 cells using FAM-cyclic-3',5-AMP as substrate after 1 hr by fluorescence polarization assay. The gist of the method: as §1
Sequence of High affinity cAMP-specific and IBMX-insensitive 3',5'-cyclic phosphodiesterase 8A (O60658 whole entry): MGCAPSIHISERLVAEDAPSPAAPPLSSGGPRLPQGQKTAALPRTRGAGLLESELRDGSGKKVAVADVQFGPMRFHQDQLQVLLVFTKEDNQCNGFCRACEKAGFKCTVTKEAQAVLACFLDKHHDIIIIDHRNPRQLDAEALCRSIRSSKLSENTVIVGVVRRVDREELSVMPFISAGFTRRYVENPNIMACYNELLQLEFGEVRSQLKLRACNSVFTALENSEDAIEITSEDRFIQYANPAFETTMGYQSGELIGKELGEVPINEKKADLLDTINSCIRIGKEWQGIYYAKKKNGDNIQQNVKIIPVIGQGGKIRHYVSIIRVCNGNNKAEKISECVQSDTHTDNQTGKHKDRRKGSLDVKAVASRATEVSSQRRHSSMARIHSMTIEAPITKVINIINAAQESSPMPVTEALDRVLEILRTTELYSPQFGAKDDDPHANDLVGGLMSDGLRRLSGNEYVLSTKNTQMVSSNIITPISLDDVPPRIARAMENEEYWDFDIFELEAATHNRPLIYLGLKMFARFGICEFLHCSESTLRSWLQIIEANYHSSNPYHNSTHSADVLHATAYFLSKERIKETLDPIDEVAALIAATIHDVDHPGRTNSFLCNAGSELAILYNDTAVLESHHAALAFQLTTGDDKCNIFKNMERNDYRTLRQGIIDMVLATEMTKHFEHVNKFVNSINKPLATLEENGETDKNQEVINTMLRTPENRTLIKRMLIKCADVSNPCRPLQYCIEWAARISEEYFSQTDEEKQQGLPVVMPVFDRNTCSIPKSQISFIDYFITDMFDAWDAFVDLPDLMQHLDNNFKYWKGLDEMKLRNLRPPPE

Data set [22] has as its target 3',5'-cyclic-AMP phosphodiesterase 4A (Homo sapiens, UniProt P27815). Nature of the data set: Inhibition of full length recombinant human N-terminal GST-tagged PDE4A1A expressed in baculovirus infected sf9 cells using FAM-cyclic-3',5-AMP as substrate after 1 hr by fluorescence polarization assay.
Data set [23] deals with T1, cGMP-specific 3',5'-cyclic phosphodiesterase. Nature of the data set: Inhibition of full length recombinant human N-terminal GST-tagged PDE5A1 expressed in baculovirus infected sf9 cells at 100 nM using FAM-cyclic-3',5-GMP as substrate after 1 hr by fluorescence polarization assay relative to control. The gist of the method: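 Single-point test at 100 nM, reported as percent inhibition. Human PDE5 at 15 ng/mL with 100 nM FAM-cGMP in MOPS pH 7.5 buffer (MgCl2, EDTA, BSA, DTT), 1% DMSO final, 60 min at 25 °C. Binding agent added for 1 h, then fluorescence polarization read at […] nm.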

The target in data set [24] is Cone cGMP-specific 3',5'-cyclic phosphodiesterase subunit alpha' (Homo sapiens, UniProt P51160). Description: Inhibition of full length recombinant human N-terminal GST-tagged PDE6C expressed in baculovirus infected sf9 cells using […] as substrate after 1 hr by fluorescence polarization assay.

The record followed here is ChEMBL document CHEMBL4265950, “Discovery of furyl/thienyl β-carboline derivatives as potent and selective PDE5 inhibitors with excellent vasorelaxant effect” (Eur J Med Chem, 2018).

A value given as a limit tells only on which side of the number the result lay.

By Ki is commonly meant the equilibrium dissociation constant of an inhibitor or competing ligand from its target. Read a high Ki as a looser hold on the target. In general, IC50 refers to the concentration needed to halve the response being measured. As usually defined, the EC50 is the concentration giving half of the maximal effect. The term inhibition denotes the change of the read-out against control, counted positive when it falls.

Sequence of cAMP and cAMP-inhibited cGMP 3',5'-cyclic phosphodiesterase 10A (Q9Y233 whole entry, the tested form may be a part): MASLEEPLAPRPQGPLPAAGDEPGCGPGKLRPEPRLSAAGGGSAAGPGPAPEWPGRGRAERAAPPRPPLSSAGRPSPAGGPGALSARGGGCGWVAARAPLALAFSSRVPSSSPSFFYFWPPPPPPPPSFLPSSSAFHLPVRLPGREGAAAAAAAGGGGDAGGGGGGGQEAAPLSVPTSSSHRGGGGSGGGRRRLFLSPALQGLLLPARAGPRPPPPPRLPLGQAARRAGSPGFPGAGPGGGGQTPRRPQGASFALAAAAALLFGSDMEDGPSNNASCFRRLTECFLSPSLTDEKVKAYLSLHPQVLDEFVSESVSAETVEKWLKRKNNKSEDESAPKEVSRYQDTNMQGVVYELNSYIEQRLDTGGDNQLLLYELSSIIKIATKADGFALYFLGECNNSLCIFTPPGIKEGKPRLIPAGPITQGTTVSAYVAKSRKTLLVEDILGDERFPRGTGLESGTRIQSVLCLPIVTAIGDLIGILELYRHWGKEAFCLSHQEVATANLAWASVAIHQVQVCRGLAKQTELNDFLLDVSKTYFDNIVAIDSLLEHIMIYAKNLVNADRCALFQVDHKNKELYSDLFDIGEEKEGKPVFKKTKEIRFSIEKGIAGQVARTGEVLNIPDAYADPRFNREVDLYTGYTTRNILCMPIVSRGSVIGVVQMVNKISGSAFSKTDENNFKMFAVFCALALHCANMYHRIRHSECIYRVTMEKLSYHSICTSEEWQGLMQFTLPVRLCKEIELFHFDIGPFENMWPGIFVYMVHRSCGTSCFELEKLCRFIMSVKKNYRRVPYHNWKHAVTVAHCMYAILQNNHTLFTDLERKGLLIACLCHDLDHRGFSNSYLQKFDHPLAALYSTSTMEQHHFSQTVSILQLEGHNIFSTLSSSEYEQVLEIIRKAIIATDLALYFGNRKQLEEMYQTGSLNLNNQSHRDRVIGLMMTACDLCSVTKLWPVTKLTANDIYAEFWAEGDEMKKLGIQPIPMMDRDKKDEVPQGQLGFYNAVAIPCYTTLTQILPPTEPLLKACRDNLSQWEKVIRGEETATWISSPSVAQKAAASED
Sequence of cGMP-dependent 3',5'-cyclic phosphodiesterase (O00408 whole entry, the tested form may be a part): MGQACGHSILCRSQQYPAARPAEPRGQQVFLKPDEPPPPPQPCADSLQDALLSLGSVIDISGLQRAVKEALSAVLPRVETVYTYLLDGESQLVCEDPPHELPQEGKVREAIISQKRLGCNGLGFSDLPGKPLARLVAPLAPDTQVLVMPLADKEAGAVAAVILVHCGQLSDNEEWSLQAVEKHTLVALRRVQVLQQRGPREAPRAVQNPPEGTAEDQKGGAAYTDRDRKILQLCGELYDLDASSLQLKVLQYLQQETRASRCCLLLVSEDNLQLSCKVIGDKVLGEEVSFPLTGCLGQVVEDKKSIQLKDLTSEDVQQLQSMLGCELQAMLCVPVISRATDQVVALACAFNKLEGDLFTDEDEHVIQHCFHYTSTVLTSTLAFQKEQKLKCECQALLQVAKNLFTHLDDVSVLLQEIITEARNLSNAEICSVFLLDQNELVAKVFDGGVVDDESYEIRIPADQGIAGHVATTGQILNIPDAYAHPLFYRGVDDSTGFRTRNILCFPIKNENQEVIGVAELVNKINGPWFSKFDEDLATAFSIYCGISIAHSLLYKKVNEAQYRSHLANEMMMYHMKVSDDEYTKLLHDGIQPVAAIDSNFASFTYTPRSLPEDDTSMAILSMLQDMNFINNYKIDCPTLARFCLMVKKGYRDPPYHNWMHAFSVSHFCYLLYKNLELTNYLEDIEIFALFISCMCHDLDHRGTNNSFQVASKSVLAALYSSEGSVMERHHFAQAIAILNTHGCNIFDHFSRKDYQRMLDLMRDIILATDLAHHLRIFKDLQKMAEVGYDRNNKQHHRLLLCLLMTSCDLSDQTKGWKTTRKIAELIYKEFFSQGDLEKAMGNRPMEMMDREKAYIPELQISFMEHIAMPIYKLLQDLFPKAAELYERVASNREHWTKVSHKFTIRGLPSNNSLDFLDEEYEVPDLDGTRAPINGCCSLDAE

In the case of `CN1CCN(C(=O)c2ccc(-c3ccc(C(=O)N4CCc5c([nH]c6ccccc56)C4c4ccc5c(c4)OCO5)o3)cc2)CC1` (racemic), the Ratio Ki in data set [1] was 187. The Ki in [2] turned out to be 8 nM.

On to `COc1ccc(CNc2nc(N3CCC[C@H]3CO)ncc2C(=O)NCc2ncccn2)cc1Cl`, for which, in [1], the Ratio Ki amounted to 1000.

Regarding `CCc1ccc(C2c3[nH]c4ccccc4c(=O)c3CN2c2ncc(-c3ccccn3)cn2)s1` (centres undefined), in data set [3], the Ratio IC50 came to 8.

In the case of `CCc1ccc([C@@H]2c3[nH]c4ccccc4c3C[C@@H]3C(=O)N(C)CC(=O)N23)s1`, the IC50 was greater than 20 µM in data set [4]; 3.87 nM in data set [5]; greater than 20 µM in [7]; greater than 4 µM in data set [10]; greater than 4 µM in data set [11]; 272 nM in data set [12]. The IC50 in data set [13] was greater than 4 µM; in [15], greater than 20 µM; in data set [21], greater than 4 µM; in [22], greater than 10 µM; in data set [24], greater than 1000 nM. In addition, the Ratio IC50 in data set [6] is greater than 1000; in data set [9], greater than 1000; in data set [14] it was greater than 1000; in data set [18], 70; in data set [19], greater than 1000; in [20], greater than 258. Further, in [8], the Stability entry is on record as “Stable”. In data set [16], the percent relaxation entry is “Dose-dependent effect”. In data set [17], the EC50 was found to be 30 nM. Further, the inhibition in data set [23] was 97.8%.

On to `CCc1ccc([C@@H]2c3[nH]c4ccccc4c3C[C@@H]3C(=O)N(C)CC(=O)N23)o1`, for which the IC50 is greater than 20 µM in data set [4]; 12.7 nM in data set [5]; greater than 20 µM in [7]; 119 nM in [12]; greater than 20 µM in [15]; greater than 10 µM in data set [22]. Also, the IC50 in [24] was greater than 1000 nM. In data set [8], the Stability entry was “Stable”. Besides, the percent relaxation result in data set [16] is “Dose-dependent effect”. Further, the EC50 in data set [17] was 725 nM. Also, the Ratio IC50 is 9 in data set [18] and greater than 79 in data set [20]. Further, in data set [23], the inhibition came out at 98.4%.

For `CCc1ccc([C@@H]2c3[nH]c4ccccc4c3C[C@H]3C(=O)N(CC)C(=O)N23)o1`, the IC50 in data set [4] was greater than 20 µM; in data set [5] it was 2.92 nM; in data set [7], greater than 20 µM; in data set [10] it was greater than 3 µM; in [11], greater than 3 µM; in [12], greater than 1000 nM. For the same compound, the IC50 in [13] was greater than 3 µM; in [15], greater than 20 µM; in data set [21], greater than 3 µM; in data set [22], greater than 10 µM; in [24], 127 nM. In addition, the Ratio IC50 in data set [6] was greater than 1000; in data set [9], greater than 1000; in [14] it was greater than 1000; in [18], greater than 342; in data set [19], greater than 1000; in data set [20], 43. The Stability entry in [8] is “Stable”. Moreover, the percent relaxation entry in data set [16] is “Dose-dependent effect”. In addition, in [17], the EC50 was 63 nM. In addition, the inhibition in [23] came to 99.5%.

For `CN1CC(=O)N2[C@H](c3ccc4c(c3)OCO4)c3[nH]c4ccccc4c3C[C@@H]2C1=O`, the IC50 in data set [4], in [7], in data set [10], in data set [11], in [13] and in data set [15] was greater than 10 µM in each case. In addition, in data set [21], the IC50 was greater than 10 µM. For the same compound, in data set [17], the EC50 was 78 nM.

`CCc1ccc(C2c3[nH]c4ccccc4c(=O)c3CN2c2ncc(-c3ccccn3)cn2)o1` (centres undefined) came in with an IC50 in data set [2] of 0.53 nM. Further, the Ratio IC50 in data set [3] turned out to be 4.
